This note sets out measurements from ChEMBL document CHEMBL3259621, “Novel merosesquiterpene exerts a potent antitumor activity against breast cancer cells in vitro and in vivo” (Eur J Med Chem, 2014).

The test system of one data set is MCF7. Kind of data set: Cytotoxicity against human MCF7 cells after 3 days by SRB assay. To be noted: MCF7, 72 h. It is filed as functional, cell-based. In outline: (§1)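 Cells seeded in quadruplicate at 5 × 10³ cells/cm². Compound added at 24 h over increasing concentrations for 3 days. Cells fixed with cold 10% TCA, stained with 0.4% sulforhodamine B in 1% acetic acid, dye solubilized in 10 mM Tris pH 10.5, OD read at 492 nm. IC50 taken by linear interpolation of the semi-log dose-response curve. DMSO below 0.1% final.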

The next data set concerns T84. Briefly: Cytotoxicity against human T84 cells after 3 days by SRB assay. Format: functional, cell-based. To be noted: T84, 72 h. A digest of the protocol: as §1
Another data set relates to A549. Briefly: Cytotoxicity against human A549 cells after 3 days by SRB assay. It is filed as functional, cell-based. To be noted: A549, 72 h. A digest of the protocol: as §1
The subject of the next data set is T47D. Briefly: Cytotoxicity against human T47D cells after 3 days by SRB assay. Format: functional, cell-based. The note with it: 72 h. A digest of the protocol:
(§2)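 Cells seeded at 5 × 10³ cells/cm² in quadruplicate and, after 24 h, treated with increasing concentrations for 3 days. Compounds diluted from DMSO stock, final DMSO <0.1% v/v. Cells were fixed with cold 10% TCA, stained with 0.4% sulforhodamine B in 1% acetic acid, and dye solubilised in 10 mM Tris-base pH 10.5. OD read at 492 nm. IC50 obtained by linear interpolation on a semi-log dose-response curve.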

In the next data set the test system is SW480. Briefly: Cytotoxicity against human SW480 cells after 3 days by SRB assay. Format: functional, cell-based. To be noted: SW480, 72 h. A digest of the protocol:
as §2

A short description of data set [1]: Therapeutic index, ratio of IC50 for human CCD-18Co cells to IC50 for human RKO cells. Format: cell-based. To be noted: CCD-18Co cells versus RKO cells, read-out: Ratio IC50.
A short description of data set [2]: Therapeutic index, ratio of IC50 for human MCF10A cells to IC50 for mouse E0771 cells. Format: cell-based, MCF-10A. To be noted: MCF10A cells versus E0771 cells, read-out: Ratio IC50.
Data set [3] is described as follows: Therapeutic index, ratio of IC50 for human CCD-18Co cells to IC50 for human HT-29 cells. Format: cell-based. To be noted: CCD-18Co cells versus HT-29 cells, read-out: Ratio IC50.
The nature of data set [4]: Cytotoxicity against human MCF10A cells after 3 days by SRB assay. The note with it: MCF-10A, 72 h. Format: cell-based. A digest of the protocol:
as §2

The nature of data set [5]: Therapeutic index, ratio of IC50 for human MCF10A cells to IC50 for human MCF7 cells. The note with it: MCF10A cells versus MCF7 cells, read-out: Ratio IC50. It is filed as cell-based, MCF-10A.
The next data set has as its system MDA-MB-231. Briefly: Cytotoxicity against human MDA-MB-231 cells after 3 days by SRB assay. It is filed as functional, cell-based. The note with it: MDA-MB-231, 72 h. A digest of the protocol:
as §2

In a further data set the test system is RKO. Kind of data set: Cytotoxicity against human RKO cells after 3 days by SRB assay. Format: functional, cell-based. The note with it: 72 h. In outline: as §2
Data set [6] is described as follows: Cytotoxicity against human CCD-18Co cells after 3 days by SRB assay. Format: cell-based. To be noted: 72 h. A digest of the protocol:
as §2

Data set [7] in a line: Cytotoxicity against mouse E0771 cells after 3 days by SRB assay. To be noted: E0771, 72 h. Format: functional, cell-based. A digest of the protocol:
as §2

Data set [8] can be described thus: Therapeutic index, ratio of IC50 for human MCF10A cells to IC50 for human T47D cells. Format: cell-based, MCF-10A. The note with it: MCF10A cells versus T47D cells, read-out: Ratio IC50.
Data set [9] is described as follows: Therapeutic index, ratio of IC50 for human MCF10A cells to IC50 for human MDA-MB-231 cells. It is filed as cell-based, MCF-10A. The note with it: MCF10A cells versus MDA-MB-231 cells, read-out: Ratio IC50.
The next data set concerns HT-29. Kind of data set: Cytotoxicity against human HT-29 cells after 3 days by SRB assay. Format: functional, cell-based. To be noted: HT-29, 72 h. In outline:
as §2

A short description of data set [10]: Therapeutic index, ratio of IC50 for human CCD-18Co cells to IC50 for human T84 cells. To be noted: CCD-18Co cells versus T84 cells, read-out: Ratio IC50. It is filed as cell-based, T84; CCD-18Co.
Data set [11] can be described thus: Therapeutic index, ratio of IC50 for human CCD-18Co cells to IC50 for human SW480 cells. It is filed as cell-based. To be noted: CCD-18Co cells versus SW480 cells, read-out: Ratio IC50.

As for `C=C1CC[C@@H]2[C@](C)(CCC[C@]2(C)C(=O)OC)[C@H]1Cc1c(C)ccc2c1C(=O)C(O)=CC2=O`, the results for the IC50 in the data set on MCF7, in the data set on T84 and with A549 were 38.4 µM, 30 µM and 41.2 µM, respectively.

In the case of `C=C1CC[C@@H]2[C@](C)(CCC[C@]2(C)C(=O)OC)[C@H]1Cc1c(C)ccc(C(=O)OC)c1O`, the IC50 with MCF7 came out at 45.1 µM; with T84, 40 µM; in the data set with A549, 27 µM.

As to `O=c1[nH]cc(F)c(=O)[nH]1` [FLUOROURACIL], the IC50 in the data set on T47D worked out at 10.6 µM; with MCF7, 2.86 µM; in the data set on SW480, 3.69 µM; in [4], 8.06 µM; in the data set on MDA-MB-231, 18.1 µM; with RKO, 4.39 µM. For the same compound, the IC50 in data set [6] was 9.26 µM; in data set [7], 280 nM; in the data set on HT-29, 2580 nM. In addition, the selectivity ratio was determined as 2.11 in [1]; 28.8 in [2]; 3.6 in [3]; 2.82 in [5]; 0.76 in [8]; 0.44 in data set [9]. Moreover, the selectivity ratio in data set [10] was found to be 2.76; in data set [11] it was 2.51.

Regarding `C=C1CC[C@@H]2[C@](C)(CCC[C@]2(C)C(=O)OC)[C@H]1Cc1c(C)cccc1C#N`, the IC50 was found to be 39.6 µM in the data set with MCF7, 23.7 µM in the data set with T84 and 20.2 µM in the data set with A549.

Regarding `C=C1CC[C@@H]2[C@](C)(CCC[C@]2(C)C(=O)OC)[C@H]1Cc1c(C)cccc1C(=O)OC`, the IC50 was 40.4 µM with MCF7, 29 µM with T84 and 28.1 µM with A549.

As to `C=C1CC[C@@H]2[C@](C)(CCC[C@]2(C)C(=O)OC)[C@H]1Cc1c(C)ccc(C(=O)OC)c1C(=O)OC`, the IC50 with MCF7 was 33 µM; in the data set on T84, 25 µM; in the data set on A549, 19.9 µM.

Take `C=C1CC[C@@H]2[C@](C)(CCC[C@]2(C)C(=O)OC)[C@H]1Cc1c(C)ccc2c1C(=O)C(OC)=CC2=O`: the concentration for half-maximal inhibition (IC50) came out at 16 µM with MCF7, 16.7 µM in the data set on T84 and 17.5 µM in the data set on A549.
